Ecoli rRNA inh: inhibitors of bacterial rRNA selective over humanized ribosomes. E. coli WT GFP vs humanized-ribosome RFP mutants, fluorescence, 24 h; hits give low values; DMSO median 0, no signal -100. GFP signal change (wild-type ribosome), % (no concentration beside the values). 350,000 compounds, 1.6% hits. AID 720706;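 active = significant combined selectivity score with lowered wild-type GFP, culture density cut under 30%, mutant RFP and density less affected; inactive = any of these conditions unmet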
S100A4 MyoIIA: inhibitors of human S100A4 binding to myosin IIA peptide; inhibition, % at 10.7 µM; 360,000 compounds, 0.14% hits; AID 652163; P26447; S100A4/TAMRA-MyoIIA peptide fluorescence polarization;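 active = mean inhibition of at least 70% across replicates, with every replicate also reaching that level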
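Test system: S100A4 monomer protein; Medium: HEPES pH 7.2 with CaCl2, KCl, NaCl, DTT, Triton; Probe or stimulus: TAMRA-labelled myosin IIA heavy-chain peptide probe, 5 nM; Doses: one dose per compound; Times: polarization read 5 min after assay mix addition, stable 5–60 min; Benchmarks: neutral control DMSO, positive control TFP.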
MLL AF4-AF9 inh: blocks AF4 peptide binding to human AF9. P42568. AlphaScreen, biotin-AF4 peptide binding to FLAG-AF9. inhibition, % at 10 µM. 350,000 compounds, 0.47% hits. AID 651704;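 active = every replicate reaching a set inhibition limit, whatever the replicate mean, cut at about 25% in these data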;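 also: 0% = plate neutral control median and 100% = total signal loss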
ERAP1 HTS inh: ERAP1 (human) enzyme inhibition; recombinant ERAP1, Leu-AMC fluorescence, 60 min; 340,000 compounds, 0.15% hits; AID 652197; inhibition, % at 10.7 µM;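 active = mean replicate inhibition of at least 30%, or all replicates individually reaching that 30% level; inactive = mean below 30% and not every replicate reaching it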;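 also: 0% = neutral control wells and 100% = L-leucinethiol positive control wells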
SIRT5 inh: inhibitors of human sirtuin-5 desuccinylase | Q9NXA8 | Purified SirT5, succinyl-peptide AMC, trypsin-coupled fluorescence | inhibition, % at 15 µM | 330,000 compounds, 1.1% hits; in the data active = inhibition above about 15%
E-selectin induc: E-selectin induction on HUVECs; P16581; HUVEC E-selectin immunofluorescence imaging; normalized: neutral wells 0, TNF-alpha wells 100; activation, % at 7.58 µM; 260,000 compounds, 0.37% hits;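 active = mean E-selectin-positive cell signal at least 10% of the positive control, reached in at least 60% of replicates, without over 20% cell loss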
Target sequence (P16581 whole entry, looked up): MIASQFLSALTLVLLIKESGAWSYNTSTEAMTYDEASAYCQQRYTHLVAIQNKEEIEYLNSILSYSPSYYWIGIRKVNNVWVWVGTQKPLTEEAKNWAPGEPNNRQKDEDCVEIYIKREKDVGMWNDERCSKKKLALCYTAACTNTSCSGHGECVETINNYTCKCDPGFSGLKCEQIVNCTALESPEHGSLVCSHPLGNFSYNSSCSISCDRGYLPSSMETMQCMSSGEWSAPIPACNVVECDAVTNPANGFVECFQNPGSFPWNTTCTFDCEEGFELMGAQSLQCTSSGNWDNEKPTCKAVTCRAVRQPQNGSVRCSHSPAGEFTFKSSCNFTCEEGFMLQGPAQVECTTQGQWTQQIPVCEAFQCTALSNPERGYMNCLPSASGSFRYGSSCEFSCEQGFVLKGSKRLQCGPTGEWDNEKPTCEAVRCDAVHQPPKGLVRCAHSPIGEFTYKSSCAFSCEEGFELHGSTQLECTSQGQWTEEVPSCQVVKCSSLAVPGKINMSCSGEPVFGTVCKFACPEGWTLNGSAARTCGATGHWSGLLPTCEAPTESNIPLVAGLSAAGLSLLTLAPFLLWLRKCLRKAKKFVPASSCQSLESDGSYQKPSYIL
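Assay system: HUVEC, human umbilical vein endothelial cells / Amount: 3,000 HUVEC/well / Controls: TNF-alpha positive control, DMSO neutral control / Compound dosing: single concentration / Medium: EGM-2 over gelatin coat / Evaluation: percent E-selectin-positive cells / Signal: immunofluorescence imaging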
The depositor's hits bear a star; ? = inconclusive; / = not tested or not shown; ! = a repeat was not active. Rows were chosen to be rich in hits. Some 3.4% of all compounds tested hit in one or more screens of this group.

SMILES	Ecoli rRNA inh	S100A4 MyoIIA	MLL AF4-AF9 inh	ERAP1 HTS inh	SIRT5 inh	E-selectin induc
O=C(NC1CCS(=O)(=O)C1)c1ccc2c(c1)OCO2 (centres undefined)	6	-2	-16	0	-1	2
O=C(O)c1ccc(CNCc2cccc(Cl)c2)cc1	12	0	0	-9	21*	/
O=C(Nc1ccccc1F)N[C@H]1C=C[C@H](CC(=O)N2CCCCC2)O[C@@H]1CO	2	-20	-4	-1	0	0
C[C@H](CO)N1C[C@H](C)[C@@H](CN(C)C(=O)Nc2cccc3ccccc23)OCCCC[C@H](C)Oc2ccc(NC(=O)Nc3cccc4ccccc34)cc2C1=O	1	-12	-3	-2	15	0
Cc1ccc(S(=O)(=O)N[C@@H](CO)C(=O)N[C@@H](Cc2ccc(O)cc2)C(=O)O)cc1	4	-4	-2	-7	21*	0
CN(C)Cc1cn(CC[C@H]2CC[C@H](NS(=O)(=O)c3ccccc3)[C@H](CO)O2)nn1	4	7	-4	1	33*	0
C[C@H](CO)N1C[C@H](C)[C@H](CN(C)Cc2ccncc2)Oc2ccc(NS(C)(=O)=O)cc2CC1=O	-2	0	-2	-4	/	257*
C[C@H]1CN([C@@H](C)CO)S(=O)(=O)c2ccc(C#Cc3ccc(F)cc3)cc2O[C@H]1CN(C)C(=O)NC1CCCCC1	0	-4	-1	2	20*	-2
Cc1ccc(-c2csc(NC(=O)c3cccc(C)c3)c2C(=O)O)cc1	-38*	13	-2	5	3	0
COC(=O)c1c(NC(=O)Cc2cccs2)sc(C(=O)NC2CCCCC2)c1C	11	-7	-1	-4	-14	/
Cc1ccc(-n2nc(C)c(Sc3ccccc3[N+](=O)[O-])c2N)cc1	-42*	6	19	3	0	/
COc1cccc(NC(=O)c2ccccc2)c1	6	-1	-2	0	32*	0
CCCN(C)C[C@H]1Oc2cc(C#Cc3ccc(F)cc3)ccc2S(=O)(=O)N([C@H](C)CO)C[C@@H]1C	1	4	4	-2	15*!	0
C[C@H]1CN([C@@H](C)CO)C(=O)c2cccc(NC(=O)NC3CCCCC3)c2O[C@@H]1CN(C)C(=O)Nc1ccc(F)cc1	-2	-2	-3	1	-8	0
C=CCOC(=O)C1=C[C@H](c2coc3ccccc3c2=O)C[C@H](OCc2ccc(CO)cc2)O1	-21*	-6	1	2	1	1
Cc1ccc(N(C)c2nc(N)nc(N)c2N=O)cc1	94	191*	1	9	0	0
NC(N)=NN=Cc1ccnc2ccccc12	-4	2	5	-11	-1	0
CO[C@@H](CN(C)S(=O)(=O)c1ccc(C)cc1)[C@@H](C)CN([C@H](C)CO)S(=O)(=O)c1cccc(Cl)c1	-16	1	2	1	4	0
COc1ccc2c3c(n(C)c2c1)[C@@H](CO)N(S(C)(=O)=O)CC31CN(C(=O)C2CC2)C1	-2	/	0	/	/	0
Cc1ccccc1CSCC(=O)Nc1ccccc1Br	-23*	3	1	3	9	0
COc1ccccc1NC(=O)CCSc1nc(C)cc(C)n1	-9	-3	-1	0	-4	/
CCC(=O)N(C)C[C@H]1Oc2ncc(C#Cc3ccncc3)cc2C(=O)N([C@@H](C)CO)C[C@H]1C	3	-5	-18	0	0	0
O=C1CCN(Cc2ccccc2)CCN1[C@H](CO)Cc1ccccc1	/	/	/	/	/	0
CC(C)C[C@H]1CN([C@@H](Cc2ccc(O)cc2)CN2CCC[C@H]2CN2C(=O)C(=O)NC[C@@H]2Cc2ccc(O)cc2)C(=O)C(=O)N1CCc1ccccc1	-28*	-4	0	2	-4	/
N#C[C@H]1[C@H](c2ccccc2-c2ccccc2F)[C@@H](CO)N1C(=O)c1cccc(F)c1	1	-24	-2	1	6	0
SMILES	Ecoli rRNA inh	S100A4 MyoIIA	MLL AF4-AF9 inh	ERAP1 HTS inh	SIRT5 inh	E-selectin induc
CCC(=O)Nc1sc(Cc2ccc3c(c2)OCO3)c(C)c1C(N)=O	-26*	0	-5	0	-4	3
CC(C)(C)[C@H]1C=C(C(=O)N2CCCCCCC2)O[C@@H](OCc2ccc(CO)cc2)C1	/	3	-2	-2	3	/
O=C1NC(Cc2ccc(O)cc2)c2nc3ccc(F)cc3c(=O)n2-c2ncccc21 (centres undefined)	2	0	0	8	22*	1
COc1cccc(/C=C2\SC(=S)N(C(C(=O)O)c3ccccc3)C2=O)c1OC (centres undefined)	-34*	4	4	-5	5	0
Cc1csc(N=Nc2ccc(N(C)C)cc2)[n+]1[O-]	5	-12	52*	5	/	0
O=C1NC(=S)NC1=Cc1ccc(Cl)cc1Cl	-25*	-3	3	1	/	0
COc1ccc2c3c(n(C)c2c1)[C@H](CO)N(CC1CC1)CC31CCN(C(=O)c2cccnc2)CC1	2	/	1	/	/	0
CC1=NN(c2ccccc2)C(=O)C1/C=C1\NC(=S)NC1=O (centres undefined)	4	-5	1	5	15*	/
CCCNC(=O)Nc1ccc2c(c1)C(=O)N(C)[C@H]1CC[C@H](CC(=O)NCCCN(C)C)O[C@H]1CO2	2	1	-1	-1	2	0
O=C(/C=C/c1cccc(F)c1)Nc1cc(S(=O)(=O)N2CCOCC2)ccc1N1CCCC1	-2	-1	11	6	-1	0
COc1ccc(S(=O)(=O)N(C)C[C@@H]2Oc3c(NC(=O)C4CCCCC4)cccc3C(=O)N([C@@H](C)CO)C[C@@H]2C)cc1	-5	/	/	/	/	1
COc1ccc(NC(=O)CSc2nnc3ccc(-c4cccnc4)nn23)cc1OC	6	-1	5	5	17*	4
COc1ccc(-c2cn(-c3ccc(Cl)cc3)c3[n+]2CCCCC3)cc1	-35*	0	-1	2	0	1
COc1ccc(-c2oc3ccccc3c(=O)c2OCC(=O)O)cc1	-12	2	-3	-7	1	/
COc1ccc(C(CCNCc2ccc(OC(C)C)cc2)C(C)C)cc1 (centres undefined)	-48*	-20	?	-3	-3	0
Cn1c2c(c3ccccc31)CCN1CCC[C@]21c1ccccc1	-2	-1	26*	5	-2	/
